The source made the active and inactive calls. The rule behind the calls is not given here.
What was measured:
[1] = species: Homo sapiens; assay: Inhibition of tubulin alpha in human OV2008 cells assessed as induction of disturbance in cellular microtubule shape and integrity at 2 to 4 uM after overnight incubation by immunofluorescence analysis; type: cell-based
[2] = tested on: 2008; assay: Induction of cell cycle arrest in human OV2008 cells assessed as cell accumulation at S phase at 4 uM incubated for 12 hrs by propidium iodide staining based flow cytometry (reference value: 5.2%); type: functional
Summary of the method: (§1)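 OV2008 cells were plated at 1x10^6 cells/well and incubated with 0, 2 or 4 µM for 12 h. Cells were trypsinised, washed and resuspended in ice-cold PBS, then stained with propidium iodide for at least 15 min. Phase distribution was measured by flow cytometry. Means ± SD of three independent experiments in triplicate.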

[3] = tested on: MCF7; assay: Cytotoxicity in human MCF7 cells assessed as reduction in cell viability incubated for 68 hrs by MTT assay; type: functional, cell-based; conditions: MCF7, 68 h
Summary of the method: (§2)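 Cells were trypsinised and seeded at 5x10^3 cells/well. Compound was added at 0, 0.1, 0.3, 1, 3, 10, 30 and 100 µM for 68 h. MTT (4 mg/mL solution) was then added for 4 h, and the formazan was dissolved in DMSO. Absorbance read at 570 nm. IC50 was derived from % survival across the eight concentrations. Mean ± SD of three independent experiments, each in triplicate.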

[4] = tested on: A2780; assay: Induction of apoptosis in human A2780 cells assessed as apoptosis cells level at 2 uM incubated for 12 hrs by Alexa Fluor 488 annexin V and mito-tracker red CMXRos dye staining based flow cytometry (reference value: 0.0%); type: functional
Summary of the method: (§3)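 Cells in complete medium were treated with 0, 2 or 4 µM for 12 h, then trypsinised. They were stained with MitoTracker Red (4 µL of 10 µM working solution per 1 mL of cells) for 30 min at 37 °C under 5% CO2. Cells were then resuspended in annexin-binding buffer with Alexa Fluor 488 annexin V for 15 min. Flow cytometry emission read at 530 and 585 nm. Two independent experiments, each in triplicate.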

[5] = tested on: 2008; assay: Induction of cell cycle arrest in human OV2008 cells assessed as cell accumulation at G2 phase at 4 uM incubated for 12 hrs by propidium iodide staining based flow cytometry (reference value: 2.5%); type: functional; summary of the method: as §1
[6] = tested on: 2008; assay: Induction of cell cycle arrest in human OV2008 cells assessed as cell accumulation at subG1 phase at 2 uM incubated for 12 hrs by propidium iodide staining based flow cytometry (reference value: 11.3%); type: functional; summary of the method: as §1
[7] = tested on: 2008; assay: Induction of cell cycle arrest in human OV2008 cells assessed as cell accumulation at G1 phase at 4 uM incubated for 12 hrs by propidium iodide staining based flow cytometry (reference value: 79.1%); type: functional; summary of the method: as §1
[8] = Selectivity index, ratio of IC50 for cytotoxicity in HEK293 cells incubated for 68 hrs by MTT assay to IC50 for cytotoxicity in human OV2008 cells incubated for 68 hrs by MTT assay; type: toxicity, cell-based; conditions: HEK293 cells versus OV2008 cells, read-out: Ratio IC50
[9] = tested on: 2008; assay: Reduction in mitochondrial potential in human OV2008 cells at 2 uM incubated for 12 hrs by Alexa Fluor 488 annexin V and mito-tracker red CMXRos dye staining based flow cytometry; type: functional, cell-based; summary of the method: as §3
[10] = Selectivity index, ratio of IC50 for cytotoxicity in HEK293 cells incubated for 68 hrs by MTT assay to IC50 for cytotoxicity in human A2780 cells incubated for 68 hrs by MTT assay; type: toxicity, cell-based; conditions: HEK293 cells versus A2780 cells, read-out: Ratio IC50
[11] = tested on: HEK293; assay: Cytotoxicity in HEK293 cells assessed as reduction in cell viability incubated for 68 hrs by MTT assay; type: cell-based; conditions: Homo sapiens, HEK293, 68 h; summary of the method: as §2
[12] = tested on: 2008; assay: Potency index, ratio of IC50 for silybin to IC50 for test compound for cytotoxicity in human OV2008 cells assessed as reduction in cell viability incubated for 68 hrs by MTT assay; type: functional
[13] = tested on: 2008; assay: Induction of cell cycle arrest in human OV2008 cells assessed as increase in cell accumulation at subG1 phase at 2 to 4 uM incubated for 12 hrs by propidium iodide staining based flow cytometry; type: functional; summary of the method: as §1
[14] = Cytotoxicity in human CRL1459 cells assessed as reduction in cell viability incubated for 68 hrs by MTT assay; type: cell-based; summary of the method: as §2
[15] = tested on: PANC-1; assay: Cytotoxicity in human PANC1 cells assessed as reduction in cell viability incubated for 68 hrs by MTT assay; type: functional, cell-based; conditions: PANC-1, 68 h; summary of the method: as §2
[16] = tested on: BT-20; assay: Cytotoxicity in human BT20 cells assessed as reduction in cell viability incubated for 68 hrs by MTT assay; type: functional, cell-based; conditions: BT-20, 68 h; summary of the method: as §2
[17] = tested on: A2780; assay: Potency index, ratio of IC50 for silybin to IC50 for test compound for cytotoxicity in human A2780 cells assessed as reduction in cell viability incubated for 68 hrs by MTT assay; type: functional

## O=C(/C=C/c1cccc(OCc2ccccc2)c1)c1ccc(O)cc1
[1]
  inhibition: Active
[2]
  Activity: 5.2%
[3]
  IC50: 2.8 µM
[4]
  Activity: 37.3%
[5]
  Activity: 1.9%
[6]
  Activity: 25.5%
[7]
  Activity: 45.3%
[8]
  selectivity ratio at 68 h: 6 to 30
[9]
  Activity: Active
[10]
  selectivity ratio at 68 h: 6 to 30
[11]
  IC50: 5.4 µM
[12]
  Ratio IC50: 30 - 200
[13]
  Activity: Dose-dependent effect
[14]
  IC50: 8.5 µM
[15]
  IC50: 2.6 µM
[16]
  IC50: 5.1 µM
[17]
  Ratio IC50: 30 - 200
